The source made the active and inactive calls. The rule behind the calls is not given here.
Experiments:
[1] = molecular target: Serine/threonine-protein kinase MARK2 (Homo sapiens) (UniProt Q7KZI7); test: Binding affinity to wild-type human partial length MARK2 (M1 to R450 residues) expressed in bacterial expression system assessed as residual binding level at 1 uM by Kinomescan method relative to control
Method in brief: (§1)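 Kinome-wide competition binding screen against a panel of 468 purified kinases/mutants, with the test compound at a single concentration of 1 μM. Read-out is the relative binding activity of each kinase in the presence of compound.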

[2] = test system: Epidermal growth factor receptor (Homo sapiens), P00533 [L858R]; test: Binding affinity to human partial length EGFR L858R mutant (R669 to V1011 residues) expressed in bacterial expression system assessed as residual binding level at 1 uM by Kinomescan method relative to control
Method in brief: (§2)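 Kinome-wide single-concentration binding screen (KINOMEscan) at 1 μM against a panel of 468 purified kinases and mutants. Read-out is relative binding of each kinase compared with control. Selectivity across the panel was summarised as an S(10) score.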

[3] = molecular target: Serine/threonine-protein kinase 25 (Homo sapiens) (UniProt O00506); test: Binding affinity to wild-type human partial length YSK1 (V14 to H295 residues) expressed in bacterial expression system assessed as residual binding level at 1 uM by Kinomescan method relative to control
[4] = molecular target: Serine/threonine-protein kinase TAO2 (Homo sapiens) (UniProt Q9UL54); test: Binding affinity to wild-type human partial length TAOK2 (M1 to A320 residues) expressed in mammalian expression system assessed as residual binding level at 1 uM by Kinomescan method relative to control
[5] = molecular target: Mitogen-activated protein kinase 10 (Homo sapiens) (UniProt P53779); test: Binding affinity to wild-type human partial length JNK3 (V28 to Q422 residues) expressed in mammalian expression system assessed as residual binding level at 1 uM by Kinomescan method relative to control; method in brief: as §1
[6] = molecular target: STE20/SPS1-related proline-alanine-rich protein kinase (Homo sapiens) (UniProt Q9UEW8); test: Binding affinity to wild-type human partial length STK39 (P43 to I357 residues) expressed in mammalian expression system assessed as residual binding level at 1 uM by Kinomescan method relative to control
[7] = test system: Tyrosine-protein kinase ABL1 (Homo sapiens), P00519 [H396P]; test: Binding affinity to human non-phosphorylated ABL1 H396P mutant (S229 to K512 residues) expressed in mammalian expression system assessed as residual binding level at 1 uM by Kinomescan method relative to control; method in brief: as §2
[8] = molecular target: Mitogen-activated protein kinase kinase kinase 15 (Homo sapiens) (UniProt Q6ZN16); test: Binding affinity to wild-type human partial length MAP3K15 (T625 to L932 residues) expressed in mammalian expression system assessed as residual binding level at 1 uM by Kinomescan method relative to control
[9] = test system: Platelet-derived growth factor receptor alpha (Homo sapiens), P16234 [T674I]; test: Inhibition of TEL-fused PDGFRalpha T674I mutant (unknown origin) expressed in mouse BA/F3 cells assessed as growth inhibition after 72 hrs by CellTiter-Glo or CCK-8 assay; assay type: cell-based
Homo sapiens = organism: Homo sapiens; test: Selectivity index, ratio of IC50 for PDGFRbeta (unknown origin) by ADP-Glo kinase assay to IC50 for PDGFRalpha (unknown origin) by ADP-Glo kinase assay
[10] = molecular target: Serine/threonine-protein kinase ULK3 (Homo sapiens) (UniProt Q6PHR2); test: Binding affinity to wild-type human partial length ULK3 (M1 to Q290 residues) expressed in mammalian expression system assessed as residual binding level at 1 uM by Kinomescan method relative to control
[11] = test system: Tyrosine-protein kinase ABL1 (Homo sapiens), P00519 [T315I]; test: Binding affinity to human phosphorylated ABL1 T315I mutant (S229 to K512 residues) expressed in mammalian expression system assessed as residual binding level at 1 uM by Kinomescan method relative to control
Method in brief: (§3)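 Single-concentration (1 μM) competition-binding screen run by KINOMEscan against a panel of 468 purified kinases and mutants. The read-out is the relative binding activity of the test compound to each kinase.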

[12] = molecular target: Mitogen-activated protein kinase kinase kinase kinase 4 (Homo sapiens) (UniProt O95819); test: Binding affinity to wild-type human partial length MAP4K4 (M1 to R310 residues) expressed in bacterial expression system assessed as residual binding level at 1 uM by Kinomescan method relative to control; method in brief: as §1
[13] = molecular target: Mitogen-activated protein kinase kinase kinase 19 (Homo sapiens) (UniProt Q56UN5); test: Binding affinity to wild-type human partial length YSK4 (T1019 to H1328 residues) expressed in mammalian expression system assessed as residual binding level at 1 uM by Kinomescan method relative to control
[14] = molecular target: Ribosomal protein S6 kinase alpha-4 (Homo sapiens) (UniProt O75676); test: Binding affinity to wild-type human partial length N-terminal RPS6KA4 kinase domain 1 expressed in bacterial expression system assessed as residual binding level at 1 uM by Kinomescan method relative to control
[15] = molecular target: Ribosomal protein S6 kinase alpha-4 (Homo sapiens) (UniProt O75676); test: Binding affinity to wild-type human partial length C-terminal RPS6KA4 kinase domain 2 (M375 to T705 residues) expressed in mammalian expression system assessed as residual binding level at 1 uM by Kinomescan method relative to control
[16] = molecular target: Serine/threonine-protein kinase haspin (Homo sapiens) (UniProt Q8TF76); test: Binding affinity to wild-type human partial length HASPIN (I452 to K798 residues) expressed in mammalian expression system assessed as residual binding level at 1 uM by Kinomescan method relative to control; method in brief: as §1
[17] = molecular target: Leukocyte tyrosine kinase receptor (Homo sapiens) (UniProt P29376); test: Binding affinity to wild-type human partial length LTK (P422 to S744 residues) expressed in bacterial expression system assessed as residual binding level at 1 uM by Kinomescan method relative to control; method in brief: as §1
[18] = molecular target: Platelet-derived growth factor receptor alpha (Homo sapiens, UniProt P16234); test: Inhibition of PDGFRalpha autophosphorylation at Y849 residue in human EOL-1 cells up to 300 nM after 2 hrs by Western blot analysis; assay type: cell-based
[19] = test system: Tyrosine-protein kinase ABL1 (Homo sapiens), P00519 [Y253F]; test: Binding affinity to human phosphorylated ABL1 Y253F mutant (S229 to K512 residues) expressed in mammalian expression system assessed as residual binding level at 1 uM by Kinomescan method relative to control; method in brief: as §3
[20] = molecular target: Serine/threonine-protein kinase 33 (Homo sapiens) (UniProt Q9BYT3); test: Binding affinity to wild-type human full length STK33 (M1 to L514 residues) expressed in bacterial expression system assessed as residual binding level at 1 uM by Kinomescan method relative to control
Method in brief: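 KINOMEscan competition binding against 468 purified kinases/mutants, test compound at 1 µM; residual binding relative to control.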

[21] = molecular target: Activated CDC42 kinase 1 (Homo sapiens) (UniProt Q07912); test: Binding affinity to wild-type human partial length TNK2 (S159 to D474 residues) expressed in bacterial expression system assessed as residual binding level at 1 uM by Kinomescan method relative to control
[22] = molecular target: Aurora kinase C (Homo sapiens) (UniProt Q9UQB9); test: Binding affinity to wild-type human full length AURKC (M1 to S275 residues) expressed in bacterial expression system assessed as residual binding level at 1 uM by Kinomescan method relative to control; method in brief: as §3

Chain of Ribosomal protein S6 kinase alpha-4 (Homo sapiens) (O75676 whole entry, looked up, the tested form may be a part): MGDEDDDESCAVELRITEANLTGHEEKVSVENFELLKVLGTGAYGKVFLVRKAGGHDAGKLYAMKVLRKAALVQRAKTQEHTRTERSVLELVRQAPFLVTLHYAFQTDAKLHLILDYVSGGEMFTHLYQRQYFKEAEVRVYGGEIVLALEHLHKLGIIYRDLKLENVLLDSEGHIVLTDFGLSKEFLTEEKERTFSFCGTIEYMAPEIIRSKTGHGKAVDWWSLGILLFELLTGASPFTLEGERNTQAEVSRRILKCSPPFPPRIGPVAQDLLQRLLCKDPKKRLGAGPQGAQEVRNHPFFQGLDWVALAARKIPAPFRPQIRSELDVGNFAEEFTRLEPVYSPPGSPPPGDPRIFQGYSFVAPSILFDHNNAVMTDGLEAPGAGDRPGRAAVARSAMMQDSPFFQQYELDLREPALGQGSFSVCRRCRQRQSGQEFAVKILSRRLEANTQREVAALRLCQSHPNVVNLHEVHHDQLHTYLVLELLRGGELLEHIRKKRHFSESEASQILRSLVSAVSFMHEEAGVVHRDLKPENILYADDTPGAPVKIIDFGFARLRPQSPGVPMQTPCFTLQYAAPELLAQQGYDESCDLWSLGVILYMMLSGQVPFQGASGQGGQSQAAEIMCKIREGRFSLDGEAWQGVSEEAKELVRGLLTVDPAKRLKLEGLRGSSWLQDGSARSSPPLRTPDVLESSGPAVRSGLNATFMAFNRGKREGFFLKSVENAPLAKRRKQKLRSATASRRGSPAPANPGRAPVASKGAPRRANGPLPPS
Chain of Mitogen-activated protein kinase kinase kinase 19 (Homo sapiens) (Q56UN5 whole entry, the tested form may be a part): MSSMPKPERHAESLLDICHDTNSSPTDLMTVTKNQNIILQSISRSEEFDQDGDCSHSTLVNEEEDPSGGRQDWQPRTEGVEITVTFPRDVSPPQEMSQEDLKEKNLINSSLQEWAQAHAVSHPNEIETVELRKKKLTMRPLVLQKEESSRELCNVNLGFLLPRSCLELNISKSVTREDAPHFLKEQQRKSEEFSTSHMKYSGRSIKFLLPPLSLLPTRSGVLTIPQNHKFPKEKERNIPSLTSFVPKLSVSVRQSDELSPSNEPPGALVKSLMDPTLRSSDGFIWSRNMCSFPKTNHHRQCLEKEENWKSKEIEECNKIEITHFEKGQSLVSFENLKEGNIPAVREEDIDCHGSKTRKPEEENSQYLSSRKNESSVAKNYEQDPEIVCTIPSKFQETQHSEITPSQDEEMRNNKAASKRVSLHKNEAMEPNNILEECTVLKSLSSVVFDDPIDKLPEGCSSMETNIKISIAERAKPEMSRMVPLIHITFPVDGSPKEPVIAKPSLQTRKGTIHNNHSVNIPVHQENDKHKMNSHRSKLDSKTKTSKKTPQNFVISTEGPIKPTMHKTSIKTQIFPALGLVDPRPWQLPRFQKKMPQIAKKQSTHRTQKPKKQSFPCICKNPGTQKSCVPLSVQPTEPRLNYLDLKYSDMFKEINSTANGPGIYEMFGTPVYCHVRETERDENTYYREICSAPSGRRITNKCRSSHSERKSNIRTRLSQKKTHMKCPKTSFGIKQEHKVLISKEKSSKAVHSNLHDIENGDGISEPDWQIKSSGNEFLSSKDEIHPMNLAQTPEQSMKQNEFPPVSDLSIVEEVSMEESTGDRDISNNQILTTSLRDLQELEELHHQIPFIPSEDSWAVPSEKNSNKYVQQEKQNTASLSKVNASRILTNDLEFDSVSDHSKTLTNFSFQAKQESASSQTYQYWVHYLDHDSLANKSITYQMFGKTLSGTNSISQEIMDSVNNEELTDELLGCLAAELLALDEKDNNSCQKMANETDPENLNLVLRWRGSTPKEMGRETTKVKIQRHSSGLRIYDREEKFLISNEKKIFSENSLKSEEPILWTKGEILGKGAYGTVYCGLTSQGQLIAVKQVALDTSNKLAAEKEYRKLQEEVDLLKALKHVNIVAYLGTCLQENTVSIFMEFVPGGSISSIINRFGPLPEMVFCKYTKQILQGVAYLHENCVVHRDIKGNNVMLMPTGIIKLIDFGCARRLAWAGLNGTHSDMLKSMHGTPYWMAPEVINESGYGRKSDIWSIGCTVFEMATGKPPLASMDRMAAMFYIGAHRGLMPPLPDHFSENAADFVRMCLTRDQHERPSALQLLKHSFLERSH
Chain of Mitogen-activated protein kinase kinase kinase kinase 4 (Homo sapiens) (O95819 2-1239 limits assumed): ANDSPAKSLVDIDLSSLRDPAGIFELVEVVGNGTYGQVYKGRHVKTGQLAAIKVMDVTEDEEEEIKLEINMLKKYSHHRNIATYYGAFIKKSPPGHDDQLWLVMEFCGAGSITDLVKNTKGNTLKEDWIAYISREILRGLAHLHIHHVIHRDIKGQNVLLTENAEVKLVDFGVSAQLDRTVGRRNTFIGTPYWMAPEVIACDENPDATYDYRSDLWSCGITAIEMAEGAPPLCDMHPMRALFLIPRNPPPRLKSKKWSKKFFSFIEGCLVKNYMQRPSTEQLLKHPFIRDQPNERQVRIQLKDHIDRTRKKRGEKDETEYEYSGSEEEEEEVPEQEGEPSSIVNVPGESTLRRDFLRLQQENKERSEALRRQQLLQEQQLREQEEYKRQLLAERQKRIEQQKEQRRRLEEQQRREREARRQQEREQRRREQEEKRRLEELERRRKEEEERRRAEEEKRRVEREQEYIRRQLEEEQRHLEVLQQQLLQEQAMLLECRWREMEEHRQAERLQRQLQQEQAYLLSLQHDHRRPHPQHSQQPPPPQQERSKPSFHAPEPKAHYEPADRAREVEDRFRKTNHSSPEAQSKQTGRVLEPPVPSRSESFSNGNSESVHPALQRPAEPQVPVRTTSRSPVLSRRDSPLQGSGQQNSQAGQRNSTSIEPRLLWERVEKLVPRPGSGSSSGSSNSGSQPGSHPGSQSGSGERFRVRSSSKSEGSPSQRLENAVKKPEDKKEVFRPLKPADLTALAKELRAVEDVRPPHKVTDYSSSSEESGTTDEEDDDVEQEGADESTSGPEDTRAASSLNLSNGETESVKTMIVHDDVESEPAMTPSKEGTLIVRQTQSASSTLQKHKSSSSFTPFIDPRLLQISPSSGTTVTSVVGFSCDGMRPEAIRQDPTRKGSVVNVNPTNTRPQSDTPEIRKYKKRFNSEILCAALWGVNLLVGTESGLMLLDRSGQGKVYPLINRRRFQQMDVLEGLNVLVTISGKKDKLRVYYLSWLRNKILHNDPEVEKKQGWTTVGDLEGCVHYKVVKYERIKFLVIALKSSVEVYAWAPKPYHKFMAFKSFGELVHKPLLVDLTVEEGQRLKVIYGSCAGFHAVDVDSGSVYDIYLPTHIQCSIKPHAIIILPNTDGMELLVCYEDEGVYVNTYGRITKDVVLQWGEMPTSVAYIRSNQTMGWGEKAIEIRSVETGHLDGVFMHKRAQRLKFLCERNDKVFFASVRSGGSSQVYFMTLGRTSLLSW
Chain of Mitogen-activated protein kinase kinase kinase 15 (Homo sapiens) (Q6ZN16 whole entry, the tested form may be a part): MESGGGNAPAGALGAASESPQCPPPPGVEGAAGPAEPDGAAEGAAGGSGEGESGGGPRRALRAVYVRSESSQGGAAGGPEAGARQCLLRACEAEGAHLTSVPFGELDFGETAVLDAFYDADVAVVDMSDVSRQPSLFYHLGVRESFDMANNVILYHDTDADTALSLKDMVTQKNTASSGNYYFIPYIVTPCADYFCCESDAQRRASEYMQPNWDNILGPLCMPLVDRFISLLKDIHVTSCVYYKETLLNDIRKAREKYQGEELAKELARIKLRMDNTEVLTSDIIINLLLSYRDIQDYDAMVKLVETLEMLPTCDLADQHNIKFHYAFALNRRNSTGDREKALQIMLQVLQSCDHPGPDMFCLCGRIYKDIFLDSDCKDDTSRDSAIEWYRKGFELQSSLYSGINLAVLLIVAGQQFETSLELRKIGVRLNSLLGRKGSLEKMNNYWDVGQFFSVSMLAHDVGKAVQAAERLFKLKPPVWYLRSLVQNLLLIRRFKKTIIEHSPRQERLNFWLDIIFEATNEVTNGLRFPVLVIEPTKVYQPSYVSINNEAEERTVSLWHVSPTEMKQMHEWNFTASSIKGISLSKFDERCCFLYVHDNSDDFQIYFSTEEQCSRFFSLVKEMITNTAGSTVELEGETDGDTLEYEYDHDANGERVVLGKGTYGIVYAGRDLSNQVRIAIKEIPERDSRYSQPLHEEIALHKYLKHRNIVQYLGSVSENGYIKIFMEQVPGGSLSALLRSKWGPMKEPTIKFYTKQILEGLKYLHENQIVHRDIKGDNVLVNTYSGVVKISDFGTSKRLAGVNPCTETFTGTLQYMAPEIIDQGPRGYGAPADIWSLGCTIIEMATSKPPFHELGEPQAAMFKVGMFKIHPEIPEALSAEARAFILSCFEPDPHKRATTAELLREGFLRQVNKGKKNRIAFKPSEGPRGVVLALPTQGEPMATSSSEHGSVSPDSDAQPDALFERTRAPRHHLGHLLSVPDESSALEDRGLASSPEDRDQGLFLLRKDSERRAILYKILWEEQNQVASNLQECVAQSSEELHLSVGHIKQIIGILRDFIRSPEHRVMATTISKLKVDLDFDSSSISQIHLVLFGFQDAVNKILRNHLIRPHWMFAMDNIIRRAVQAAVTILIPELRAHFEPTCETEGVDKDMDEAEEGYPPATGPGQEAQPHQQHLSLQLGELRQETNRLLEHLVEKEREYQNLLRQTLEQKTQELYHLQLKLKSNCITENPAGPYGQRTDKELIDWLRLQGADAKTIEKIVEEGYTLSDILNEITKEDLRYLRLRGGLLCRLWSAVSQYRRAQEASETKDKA
Chain of Serine/threonine-protein kinase ULK3 (Homo sapiens) (Q6PHR2 whole entry, the tested form may be a part): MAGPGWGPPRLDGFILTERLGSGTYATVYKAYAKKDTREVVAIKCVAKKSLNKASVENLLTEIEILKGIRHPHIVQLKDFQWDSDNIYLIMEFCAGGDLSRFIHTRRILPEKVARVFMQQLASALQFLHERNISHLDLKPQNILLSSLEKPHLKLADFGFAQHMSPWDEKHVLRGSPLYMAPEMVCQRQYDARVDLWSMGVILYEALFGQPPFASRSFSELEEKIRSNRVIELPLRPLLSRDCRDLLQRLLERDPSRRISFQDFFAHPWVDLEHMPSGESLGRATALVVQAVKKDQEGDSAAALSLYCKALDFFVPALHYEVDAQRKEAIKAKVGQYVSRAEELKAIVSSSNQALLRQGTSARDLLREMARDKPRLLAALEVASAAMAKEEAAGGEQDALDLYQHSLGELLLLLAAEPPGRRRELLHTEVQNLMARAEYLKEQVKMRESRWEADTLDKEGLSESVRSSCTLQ

Compound `Cc1ccc(NC(=O)c2ccc(CN(CCN(C)C)C(=O)c3cccnc3)cc2)cc1Nc1nccc(-c2cccnc2)n1` has an Activity [1] of 91%, an Activity [2] of 100% and an Activity [3] of 100%. For the same compound, the Activity [4] was 77%, the Activity [5] was 48% and the Activity [6] was 90%. The Activity [7] was 69%, the Activity [8] was 100% and the GI50 [9] was greater than 10 µM. The Ratio IC50 (Homo sapiens) was 46, the Activity [10] was 85% and the Activity [11] was 100%. It also gave an Activity [12] of 87%, an Activity [13] of 96% and an Activity [14] of 82%. It also gave an Activity [15] of 100%, an Activity [16] of 72% and an Activity [17] of 87%. The inhibition [18] was “Active”, the Activity [19] was 90% and the Activity [20] was 89%. For the same compound, the Activity [21] was 88% and the Activity [22] was 97%.

Reference: ChEMBL document CHEMBL4229344 (Eur J Med Chem, 2018)
